# Screening results as filed in PubChem BioAssay.
# HTRA1 inhibitor: HTRA1 serine protease inhibitors, primary screen, biochemical, fluorescence polarization, HTS | Q92743 | recombinant HTRA1, FP-rhodamine activity-based probe | inhibition, % at 5.96 µM | 0.5% of 340,000 active | AID 504803, 2011; in the data active = inhibition above about 36%;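 note: 0% = enzyme with DMSO and 100% = wells lacking enzyme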
# Target sequence (Q92743 whole entry, looked up): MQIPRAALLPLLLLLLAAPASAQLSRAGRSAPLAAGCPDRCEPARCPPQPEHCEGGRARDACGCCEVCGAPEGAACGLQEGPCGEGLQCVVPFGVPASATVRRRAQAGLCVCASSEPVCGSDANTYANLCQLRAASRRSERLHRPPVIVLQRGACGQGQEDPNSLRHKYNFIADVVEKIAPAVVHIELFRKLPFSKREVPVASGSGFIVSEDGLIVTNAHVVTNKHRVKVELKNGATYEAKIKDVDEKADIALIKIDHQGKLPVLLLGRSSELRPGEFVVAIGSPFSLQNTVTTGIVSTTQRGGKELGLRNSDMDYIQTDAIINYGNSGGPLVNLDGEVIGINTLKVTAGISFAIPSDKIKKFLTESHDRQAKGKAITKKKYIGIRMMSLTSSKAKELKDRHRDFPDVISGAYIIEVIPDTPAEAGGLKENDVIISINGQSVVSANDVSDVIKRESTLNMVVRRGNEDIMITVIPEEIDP
# rCAG RNA binder: binders of r(CAG) RNA repeats, primary screen, biochemical, fluorescence | 1.3% of 370,000 active | inhibition, % at 3 µM | r(CAG) RNA repeat, TO-PRO-1 dye displacement fluorescence;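 active = inhibition above the plate cutoff, the mean of all test compounds on that plate plus 3 SD, cut at about 35% in these data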;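 note: 0% = DMSO alone and 100% = 100 µM mitoxantrone as full dye displacement; higher means more dye released from RNA so lower well fluorescence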
# PRMT1 FP inh: PRMT1 methyltransferase inhibitors, primary screen, biochemical, fluorescence polarization. recombinant PRMT1, activity-based probe fluorescence polarization. 1.3% of 370,000 active. Protein arginine N-methyltransferase 1 (Homo sapiens), Q99873. inhibition, % at 2.79 µM;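 active = inhibition above about 21% made by adding two undisclosed values, limit read from the data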
# ABHD4 inh: ABHD4 inhibitors, primary screen, biochemical, fluorescence polarization, mouse; (Lyso)-N-acylphosphatidylethanolamine lipase (Mus musculus), Q8VD66; purified mABHD4, FP-Rh probe fluorescence polarization; inhibition, % at 8.92 µM; 0.54% of 370,000 active;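 active = inhibition exceeding the mean over every tested compound plus 3 SD, cut at about 30% in these data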;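 note: 0% = plate median of compound wells and 100% = S159A mutant with DMSO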
#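 Assay system: Wild-type mouse ABHD4 protein | Medium: HEPES pH 7.0 buffer, 150 mM NaCl, 0.01% Pluronic F-127 | Incubation: Enzyme–compound pre-incubation 45 min, then probe 60 min, both 25 °C | Technique: Fluorescence polarization with parallel and perpendicular emission, 525/598 nm | Evaluation: % inhibition of FP-Rh probe binding versus controls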
# SIAE primary: human SIAE inhibitors, primary screen, biochemical, fluorescence polarization, FP-Rh probe, 1536-well HTS. Sialate O-acetylesterase (Homo sapiens), Q9HAT2. SIAE FP-Rh probe binding. inhibition, % at 9.66 µM. 0.69% of 370,000 active. AID 1053197, 2014;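 active = inhibition above a cutoff: mean of compounds within the control limits plus 3 SD of those, cut at about 17% in these data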;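 note: 0% = plate median of compound wells and 100% = probe without SIAE protein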
# TCR-CD3 inh: inhibitors of human TCR-CD3 interaction, primary screen, biochemical, fluorescence, TAMRA-labeled TCR probe. T-cell receptor (TCR). inhibition, % at 9.4 µM. AID 651800, 2012. 0.37% of 360,000 active;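 note: recombinant mutant TCR 2C K166C tagged with TAMRA read by polarization; 0% = receptor in buffer alone and 100% = receptor with positive control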
# BSA probe FL: compounds interfering with TAMRA-BSA probe, counter-screen for TCR-CD3 interaction inhibitor project, biochemical, fluorescence, TAMRA-labeled BSA; shares compounds with TCR-CD3 inh; TAMRA-labeled BSA probe fluorescence counterscreen; inhibition, % at 9.4 µM; 10% of 1,200 active; AID 652035, 2013; in the data active = inhibition above about 23%;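 note: 0% = buffer low control and 100% = reference high control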
# TCR-CD3 conf: TCR-CD3 interaction inhibitors, retest, confirmation, biochemical, fluorescence, TAMRA-labeled TCR probe; TAMRA-labeled TCR probe fluorescence binding assay; inhibition, % at 9.4 µM; shares compounds with TCR-CD3 inh; 48% of 1,200 active; AID 652036, 2013
# Numbers without * were called inactive; . = no result given. In the library only some 3.5% were active in any assay of this set; here they are far more common. Cut-off read from the data, not from the text of the source, unless noted: active = inhibition above about 19%; inactive = the rest.
SMILES,HTRA1 inhibitor,rCAG RNA binder,PRMT1 FP inh,ABHD4 inh,SIAE primary,TCR-CD3 inh,BSA probe FL,TCR-CD3 conf
CN(c1ccccc1)S(=O)(=O)c1ccc(Cl)c(C(=O)Nc2ccc(-c3nc4ccccc4[nH]3)cc2)c1,-79,21,2,-106,-139,60*,27*,54*
CCn1c(=O)c(C(=O)Nc2ncccc2O)c(O)c2ccccc21,2,5,1,-1,0,34*,-2,15
O=C(NCCc1ccccc1)OCc1cn(-c2cccc(F)c2F)nn1,.,1,4,-1,-5,.,.,.
CN1C2=NC(c3ccccc3)CC(=O)N2/C(=C\c2ccccc2)C1c1ccccc1C(F)(F)F (stereo not drawn),.,.,1,-16,-4,.,.,.
CCOc1ccc(CNc2ccc(S(N)(=O)=O)cc2)cc1,-5,0,2,-1,7,152*,0,1
NS(=O)(=O)c1ccc(NC(=O)/C=C/c2cn(-c3ccccc3)nc2-c2cccc(Cl)c2)cc1,-98,18,-6,-46,-230,24*,17,27*
O=C(N/N=C/c1cc(Cl)cc([N+](=O)[O-])c1O)c1ccc2c(c1)OCO2,25,6,2,21,11,41*,-18,47*
CN1C(=O)c2cc(NC(=O)Nc3ccc(F)c(F)c3)ccc2OC[C@H]2O[C@@H](CC(=O)O)CC[C@H]21,.,3,0,3,8,.,.,.
CCC1CCCCN1c1nc(-c2ccncc2)nc2ccccc12 (stereo not drawn),-26,-6,-3,-15,-8,44*,1,-3
CCOC(=O)C1=CCN(S(=O)(=O)c2ccc(F)cc2)C1c1cccc(Cl)c1 (stereo not drawn),.,4,0,4,-2,1,.,.
CC1NC(=S)N(Cc2ccccc2)C1=O (stereo not drawn),4,1,-1,1,4,22*,1,16
COc1ccccc1N1CCN(C2CC(=O)N(c3cccc(Br)c3)C2=O)CC1 (stereo not drawn),6,5,13,-3,1,8,.,.
COc1cc(Cl)c(C)cc1NC(=O)CSCC#N,6,2,0,1,0,0,.,.
O=C(Cn1nnc2ccccc21)OCC(=O)c1ccc(Cl)c(Cl)c1,2,3,8,4,-3,-3,.,.
CC(=O)NNC(=O)C(O)(c1ccccc1)c1ccccc1,1,-3,0,-3,1,3,.,.
CCc1cccc(CC)c1NC(=O)C(CC)Sc1nc2ccsc2c(=O)n1CCC(=O)O (stereo not drawn),4,10,5,2,-1,-4,.,.
COC(=O)[C@]12CCCCC=C1N(Cc1ccc(OC)cc1)C(=O)[C@@H]2CC(=O)NCc1ccc(C)o1,.,2,4,4,-3,.,.,.
O=C(COCc1ccccc1)N1CCC(Oc2cccnc2)CC1,.,1,2,0,1,.,.,.
CCOC(=O)C1CCN(CC(O)COCc2cccs2)CC1 (stereo not drawn),0,-5,-2,2,-1,23*,-1,-3
CC(COc1ccc(C#N)cc1F)CN1CCC(C(O)(c2ccccc2)c2ccccc2)CC1 (stereo not drawn),.,2,-3,5,2,.,.,.
O=[N+]([O-])c1ccccc1S(=O)(=O)N1CCC(c2cn3ccccc3n2)CC1,.,9,8,5,-3,.,.,.
CN(C)S(=O)(=O)c1cccc(NC(=O)COC(=O)c2cn(-c3ccccc3)nc2-c2ccccc2)c1,-79,19,1,-61,-99,31*,10,9
c1coc(CSSCc2ccco2)c1,22,22,49*,28,2,20*,4,6
O=c1c2c(-c3ccc(Cl)cc3)csc2ncn1/N=C/c1cccc([N+](=O)[O-])c1O,11,9,2,7,7,30*,-11,29*
COc1ccc(-c2cc(-c3cccs3)c(C#N)c(SCC(=O)NCc3ccccc3)n2)cc1,-4,1,2,-7,0,-1,.,.
SMILES,HTRA1 inhibitor,rCAG RNA binder,PRMT1 FP inh,ABHD4 inh,SIAE primary,TCR-CD3 inh,BSA probe FL,TCR-CD3 conf
Cc1ccc(-c2nn(-c3ccccc3)cc2C(=O)Nc2ccc(C)c(S(=O)(=O)N3CCOCC3)c2)cc1,-32,13,-2,-12,-7,69*,30*,60*
CCCCCn1nnnc1C1(C)CCCCC(=O)N1Cc1ccco1 (stereo not drawn),.,1,-4,1,-4,.,.,.
COc1ccccc1CCn1cnc(-c2cccc(F)c2)c1CC(C)C,.,0,4,-5,0,2,.,.
COC(=O)C1CN(Cc2ccc(OC)cc2)CCS(=O)(=O)N1Cc1cn(Cc2ccc(OC)cc2)nn1 (stereo not drawn),.,-1,2,3,-3,.,.,.
O=C(NNC(=O)C1CCN(S(=O)(=O)c2ccccc2)CC1)c1ccccc1O,-2,5,2,11,4,47*,6,40*
Cc1ccc(C(=O)/C=C/NNC(=O)c2ccccc2O)cc1,8,9,-2,10,4,19*,-11,12
Cc1ccccc1C(=O)NC1CCCCN(Cc2cccc(Cl)c2)C1=O (stereo not drawn),.,0,4,3,1,.,.,.
COc1ccc(NS(=O)(=O)c2cccc(C(=O)NNC(=O)c3ccccc3O)c2)cc1,20,18,2,16,-2,28*,-16,16
O=C1CCC[C@H]2C[C@H](NCc3ccc(Br)cc3)CC[C@]23CCCN13,.,.,-1,-1,-3,.,.,.
COc1ccc(NC(=O)CSc2nnc(-c3ccccc3C)n2N)cc1OC,3,-1,1,0,3,-4,.,.
